Results: ChEMBL document CHEMBL4265982, “Hybrid compounds from chalcone and 1,2-benzothiazine pharmacophores as selective inhibitors of alkaline phosphatase isozymes” (Eur J Med Chem, 2018)
Calls of active or inactive are those of the source. The rule behind the calls is not given here.

Assays:
[1] = biological target: T1, Alkaline phosphatase, tissue-nonspecific isozyme (Homo sapiens, UniProt P05186); assay: Inhibition of human TNAP expressed in African green monkey COS7 cell membranes using CDP-star as substrate pretreated for 5 to 10 mins followed by substrate addition and measured after 15 to 20 mins by […]
T1 sequence (P05186 whole entry): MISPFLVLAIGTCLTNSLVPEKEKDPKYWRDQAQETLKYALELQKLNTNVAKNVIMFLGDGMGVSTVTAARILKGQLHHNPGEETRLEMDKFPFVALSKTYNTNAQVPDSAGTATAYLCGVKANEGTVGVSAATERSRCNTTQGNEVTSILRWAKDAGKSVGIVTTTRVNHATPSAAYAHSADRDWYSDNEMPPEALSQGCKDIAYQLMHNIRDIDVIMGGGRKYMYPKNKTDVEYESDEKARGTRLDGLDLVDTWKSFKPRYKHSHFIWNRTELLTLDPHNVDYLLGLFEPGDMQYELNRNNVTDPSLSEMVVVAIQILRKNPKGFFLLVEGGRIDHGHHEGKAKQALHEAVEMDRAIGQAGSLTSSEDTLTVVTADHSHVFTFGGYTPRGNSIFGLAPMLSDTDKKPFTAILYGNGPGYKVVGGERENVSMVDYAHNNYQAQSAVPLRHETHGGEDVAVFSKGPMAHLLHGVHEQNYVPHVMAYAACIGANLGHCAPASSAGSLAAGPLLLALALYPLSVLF

[2] = biological target: T2, Intestinal-type alkaline phosphatase (Homo sapiens, UniProt P09923); assay: Inhibition of human IAP expressed in African green monkey COS7 cell membranes using CDP-star as substrate pretreated for 5 to 10 mins followed by substrate addition and measured after 15 to 20 mins by […]
How it was run: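 Enzyme from transfected COS-7 lysates (h-TNAP 46 ng/well, h-IAP 57 ng/well), stored with 7.5% glycerol at -80 °C. Inhibitor tested up to 200 μM, final DMSO 1%, in 3 M DEA pH 9.8 with 2.5 mM MgCl2 and 0.05 mM ZnCl2. Preincubation 37 °C for 5–10 min, then CDP-Star added. Luminescence read after 15–20 min. IC50 from curve fitting, mean ± SEM, n = 3.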
Target sequence in this assay (P09923 whole entry): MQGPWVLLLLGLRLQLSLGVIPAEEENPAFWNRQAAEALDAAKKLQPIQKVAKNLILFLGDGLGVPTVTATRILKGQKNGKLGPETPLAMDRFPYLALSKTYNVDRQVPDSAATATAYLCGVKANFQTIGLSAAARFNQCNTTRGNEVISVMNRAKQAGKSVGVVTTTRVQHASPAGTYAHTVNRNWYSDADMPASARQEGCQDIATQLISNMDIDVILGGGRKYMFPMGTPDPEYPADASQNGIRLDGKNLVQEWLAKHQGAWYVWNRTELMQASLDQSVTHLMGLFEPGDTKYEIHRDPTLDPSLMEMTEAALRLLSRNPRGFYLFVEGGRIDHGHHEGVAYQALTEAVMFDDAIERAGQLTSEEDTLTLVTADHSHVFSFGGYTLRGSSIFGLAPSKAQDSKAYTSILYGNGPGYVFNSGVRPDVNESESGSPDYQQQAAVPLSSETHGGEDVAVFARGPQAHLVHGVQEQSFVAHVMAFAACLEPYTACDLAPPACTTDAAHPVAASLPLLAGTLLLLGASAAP

[3] = organism: Homo sapiens; assay: Selectivity index, ratio of IC50 for human TNAP expressed in African green monkey COS7 cell membranes to IC50 for human IAP expressed in African green monkey COS7 cell membranes
How it was run: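 Ratio of IC50 at h-TNAP to IC50 at h-IAP. Each IC50 is from the CDP-Star luminescence assay on lysates of transfected COS-7 cells, pH 9.8 DEA buffer. Index > 1 means selectivity for h-IAP; < 1 means selectivity for h-TNAP.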

[4] = tested on: HeLa; assay: Cytotoxicity against human HeLa cells assessed as cell growth inhibition at 100 uM after 24 hrs by MTT assay; type: functional; details: read-out: GI
How it was run: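 HeLa cells seeded overnight at 2.5 × 10⁴ cells/mL, then exposed to compound (final 100 μM) for 24 h at 37 °C. MTT (5 μg/well) added for 4 h, then solubilised with 50% isopropanol/10% SDS. OD read at 570 nm minus 690 nm background. Percent inhibition relative to untreated control; triplicate, mean of three independent experiments ± SEM.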

[5] = biological target: T2, Intestinal-type alkaline phosphatase; assay: Competitive inhibition of human IAP expressed in African green monkey COS7 cell membranes up to 1.5 uM using CDP-star as substrate pretreated for 5 to 10 mins followed by substrate addition and measured after 15 to 20 mins by double reciprocal plot analysis
Target sequence in this assay (P09923 whole entry, looked up): as the sequence (P09923 whole entry) above

[6] = biological target: T3, Alkaline phosphatase, tissue-nonspecific isozyme (Homo sapiens) (UniProt P05186); assay: Non-competitive inhibition of human TNAP expressed in African green monkey COS7 cell membranes up to 0.3 uM using CDP-star as substrate pretreated for 5 to 10 mins followed by substrate addition and measured after 15 to 20 mins by double reciprocal plot analysis
T3 sequence (whole entry): T1 sequence (P05186 whole entry)
How it was run: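 Kinetics: double reciprocal plots of initial velocity versus CDP-Star concentration at several inhibitor concentrations. Enzyme is lysate of COS-7 cells transfected with h-TNAP plasmid (lipofectamine, 5 h, 37 °C, harvested 40–72 h). Buffer 3 M DEA pH 9.8, 2.5 mM MgCl2, 0.05 mM ZnCl2. Preincubation 5–10 min at 37 °C, luminescence read 15–20 min after substrate.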

[7] = biological target: T3, Alkaline phosphatase, tissue-nonspecific isozyme (Homo sapiens); assay: Potency index, ratio of levamisole IC50 to test compound IC50 for human TNAP

Compound: COc1ccccc1/C=C1\NS(=O)(=O)c2ccccc2C1=O
- IC50 [1]: 2.59 µM
- IC50 [2]: 1.24 µM
- Ratio IC50 [3]: 2.1
- inhibition of growth at 100 µM [4]: 17%

Compound: O=C1/C(=C/c2c(F)cccc2F)NS(=O)(=O)c2ccccc21
- IC50 [1]: 1.53 µM
- IC50 [2]: 10.6 µM
- Ratio IC50 [3]: 0.1
- inhibition of growth at 100 µM [4]: 17%

Compound: COc1cccc(/C=C2\NS(=O)(=O)c3ccccc3C2=O)c1
- IC50 [1]: > 200 µM
- IC50 [2]: 1.04 µM
- Ratio IC50 [3]: > 190
- inhibition of growth at 100 µM [4]: 39%
- inhibition [5]: Active

Compound: O=C1/C(=C/c2ccc(Br)cc2)NS(=O)(=O)c2ccccc21
- IC50 [1]: 1.43 µM
- IC50 [2]: 3.69 µM
- Ratio IC50 [3]: 0.4
- inhibition of growth at 100 µM [4]: 59%

Compound: Cc1ccccc1/C=C1\NS(=O)(=O)c2ccccc2C1=O
- IC50 [1]: 2.36 µM
- IC50 [2]: 3.75 µM
- Ratio IC50 [3]: 0.6
- inhibition of growth at 100 µM [4]: 7%

Compound: O=C1/C(=C/c2ccc(F)cc2)NS(=O)(=O)c2ccccc21
- IC50 [1]: 1.35 µM
- IC50 [2]: 3.06 µM
- Ratio IC50 [3]: 0.4
- inhibition of growth at 100 µM [4]: 41%

Compound: O=C1/C(=C/c2ccc(Cl)cc2Cl)NS(=O)(=O)c2ccccc21
- IC50 [1]: > 200 µM
- IC50 [2]: 4.96 µM
- Ratio IC50 [3]: > 53
- inhibition of growth at 100 µM [4]: 59%

Compound: O=C1/C(=C/c2cccc(Cl)c2)NS(=O)(=O)c2ccccc21
- IC50 [1]: > 200 µM
- IC50 [2]: 3.77 µM
- Ratio IC50 [3]: > 50
- inhibition of growth at 100 µM [4]: 64%

Compound: O=C1/C(=C/c2ccccc2)NS(=O)(=O)c2ccccc21
- IC50 [1]: 0.66 µM
- IC50 [2]: 1.78 µM
- Ratio IC50 [3]: 0.4
- inhibition of growth at 100 µM [4]: 19%

Compound: c1ccc([C@H]2CN3CCSC3=N2)cc1 [LEVAMISOLE]
- IC50 [2]: > 200 µM

Compound: O=C1/C(=C/c2ccccc2Br)NS(=O)(=O)c2ccccc21
- IC50 [1]: > 200 µM
- IC50 [2]: 7.43 µM
- Ratio IC50 [3]: > 1
- inhibition of growth at 100 µM [4]: 53%

Compound: O=C1/C(=C/c2cccc(O)c2)NS(=O)(=O)c2ccccc21
- IC50 [1]: 3.57 µM
- IC50 [2]: 1.21 µM
- Ratio IC50 [3]: 3
- inhibition of growth at 100 µM [4]: 15%

Compound: O=C1/C(=C/c2ccc(Cl)cc2)NS(=O)(=O)c2ccccc21
- IC50 [1]: 0.25 µM
- IC50 [2]: 4.35 µM
- Ratio IC50 [3]: 0.1
- inhibition of growth at 100 µM [4]: 55%
- inhibition [6]: Active
- Ratio IC50 [7]: 80

Compound: COc1ccc(/C=C2\NS(=O)(=O)c3ccccc3C2=O)cc1
- IC50 [1]: 4.04 µM
- IC50 [2]: 1.53 µM
- Ratio IC50 [3]: 2.6
- inhibition of growth at 100 µM [4]: 11%

Compound: O=C1/C(=C/c2cccc(Br)c2)NS(=O)(=O)c2ccccc21
- IC50 [1]: > 200 µM
- IC50 [2]: 2.55 µM
- Ratio IC50 [3]: > 26
- inhibition of growth at 100 µM [4]: 65%

Compound: O=C1/C(=C/c2cccc(F)c2)NS(=O)(=O)c2ccccc21
- IC50 [1]: 3.19 µM
- IC50 [2]: 9.93 µM
- Ratio IC50 [3]: 0.3
- inhibition of growth at 100 µM [4]: 53%

Compound: N[C@@H](Cc1ccccc1)C(=O)O [PHENYLALANINE]
- IC50 [1]: > 200 µM
- Ratio IC50 [3]: > 2
